Assay [1] addresses T1, human SERT (Homo sapiens, UniProt P31645). As to the kind of experiment: Uptake inhibition in HEK-293 cells expressing human SERT. Type of assay: cell-based.
The target of assay [2] is T2, human DAT (Homo sapiens, UniProt Q01959). As to the kind of experiment: Transporter-mediated ionic currents, whole cell patch clamp, HEK-293 human DAT. Format: cell-based. The following applies: voltage clamped to −60 mV, 300 nM to 300 μM. The procedure, abridged: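 HEK-293 cells stably expressing human DAT were seeded at low density 24 h before recording. Whole-cell voltage clamp was held at −60 mV, with K-gluconate/EGTA pipette solution (pH 7.2) and NaCl/glucose HEPES bath (pH 7.4). Test compound (300 nM–300 μM) was applied by rapid superfusion. Passive holding currents were subtracted, traces low-pass filtered at 100 Hz, and currents normalised to 10 μM endogenous substrate. One-way ANOVA; n=3.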
T2 sequence (Q01959 whole entry, the tested form may be a part): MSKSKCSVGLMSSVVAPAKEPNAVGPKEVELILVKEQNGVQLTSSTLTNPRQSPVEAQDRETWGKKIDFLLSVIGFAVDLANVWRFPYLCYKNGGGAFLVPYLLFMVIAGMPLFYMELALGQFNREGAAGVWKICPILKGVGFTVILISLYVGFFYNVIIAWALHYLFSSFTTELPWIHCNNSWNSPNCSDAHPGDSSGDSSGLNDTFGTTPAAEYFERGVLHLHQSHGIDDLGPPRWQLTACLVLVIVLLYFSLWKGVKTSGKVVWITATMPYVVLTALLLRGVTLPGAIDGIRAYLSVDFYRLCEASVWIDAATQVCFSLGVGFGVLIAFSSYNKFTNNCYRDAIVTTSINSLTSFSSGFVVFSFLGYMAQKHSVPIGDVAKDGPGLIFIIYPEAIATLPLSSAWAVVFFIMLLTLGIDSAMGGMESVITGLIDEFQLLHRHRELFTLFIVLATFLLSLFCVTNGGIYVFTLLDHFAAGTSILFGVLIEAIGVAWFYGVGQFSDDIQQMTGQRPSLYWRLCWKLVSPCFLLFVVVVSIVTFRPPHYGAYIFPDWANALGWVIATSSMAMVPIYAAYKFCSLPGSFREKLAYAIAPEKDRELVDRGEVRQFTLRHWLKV
For orientation: Patch clamp records ionic current or voltage across a cell membrane.

Assay [3] addresses T2, human DAT. The assay can be described thus: Efflux. Format: cell-based. The following applies: HEK-293 human DAT, 10 μM drug, with or without 10 μM monensin.
Assay [4] has as its target T3, DAT (Rattus norvegicus, UniProt P23977). The assay can be described thus: Release of [3H]MPP+ from rat brain synaptosomes. Type of assay: biochemical. The settings on record: 0.1 nM to 10 μM. The procedure, abridged:
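Crude synaptosomes were prepared from rat caudate: homogenized in ice-cold 10% sucrose, spun at 1000 g for 10 min, supernatant kept. They were preloaded for 1 h with 9 nM [3H]MPP+ in Krebs-phosphate buffer; all buffers contained 1 μM reserpine. Test compound was applied at 0.1 nM–10 μM in triplicate. Release was stopped by vacuum filtration and counted by scintillation. EC50 was derived by nonlinear regression; n=3.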

The subject of the next assay is DAT and SERT. The following applies: HEK-293 cells, uptake inhibition; ref Simmler et al. 2013; 2014; cited from earlier work.
The target in assay [5] is T3, DAT. As to the kind of experiment: Uptake inhibition of [3H]dopamine in rat brain synaptosomes. Type of assay: biochemical. The settings on record: for DAT/SERT ratio ([DAT IC50]^−1/[SERT IC50]^−1): synaptosome uptake assays, higher value indicates greater DAT-selectivity.
Assay [6] concerns the target T4, SERT (Rattus norvegicus, UniProt P31652). As to the kind of experiment: Release of [3H]5-HT from rat brain synaptosomes. Type of assay: biochemical.
The subject of assay [7] is DAT. The following applies: 100 μM drug; ref Dolan et al. (2018); cited from earlier work.
In assay [8] the test system is extracellular dopamine and 5-HT in nucleus accumbens. The assay can be described thus: In vivo microdialysis in the nucleus accumbens of conscious rats. The settings on record: rat nucleus accumbens dialysate. The procedure, abridged:
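Male Sprague-Dawley rats (300–400 g) were implanted under ketamine/xylazine with a jugular catheter and a nucleus accumbens guide cannula, then recovered ≥1 week. Probes were perfused with Ringer's at 0.6 μL/min, and 20-min dialysates were assayed for dopamine and 5-HT by HPLC-ECD. After three stable baselines, rats received 1 mg/kg i.v. at time zero, then 3 mg/kg at 60 min; controls received saline 1 mL/kg. Data are % of baseline; N=6–7/group; two-way ANOVA, Bonferroni.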

For assay [9], the target named is T2, human DAT. As to the kind of experiment: Uptake inhibition in HEK-293 cells expressing human DAT. Format: cell-based.
Assay [10] concerns the target T1, human SERT. As to the kind of experiment: Efflux. Type of assay: cell-based. The settings on record: HEK-293 human SERT; for [3H]5-HT efflux at SERT: 10 μM drug; for effect of monensin on drug-evoked [3H]5-HT efflux at SERT: 10 μM drug plus 10 μM monensin. Put shortly: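 HEK-293 cells stably expressing YFP-tagged human SERT, seeded at 40,000 cells/well on poly-D-lysine-coated coverslips. Preloaded with 0.3 μM radiolabelled substrate for 20 min at 37 °C, then superfused at 25 °C, 0.7 mL/min, with Krebs Ringer HEPES (pH 7.4). Fractions collected every 2 min. After a 40-min washout baseline, 10 μM test compound was added alone or with 10 μM monensin. Cells were lysed in 1% SDS and counted by scintillation. Analysis: two-way ANOVA with Tukey; n=3, triplicate.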

Assay [11] has as its target T1, human SERT. The assay can be described thus: Transporter-mediated ionic currents, whole cell patch clamp, HEK-293 human SERT. The following applies: voltage clamped to −60 mV, 300 nM to 300 μM. Type of assay: cell-based.
The subject of the next assay is motor activity. The assay can be described thus: Motor activity and stereotypy. Format: in vivo, rat. The following applies: rats, 1 and 3 mg/kg i.v.; for motor activity (forward locomotion): compared to saline. Put shortly: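 Conscious, tethered male Sprague-Dawley rats were acclimated overnight in photobeam arenas and tracked for forward locomotion and stereotypy during microdialysis. Dosing was i.v. via jugular catheter: 1 mg/kg at time zero, then 3 mg/kg 60 min later; saline controls received 1 mL/kg on the same schedule. Data are % of basal preinjection values; N=6–7/group; two-way ANOVA (treatment × time) with Bonferroni tests against saline.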

In assay [12] the target is T4, SERT. The assay can be described thus: Uptake inhibition of [3H]5-HT in rat brain synaptosomes. Type of assay: biochemical.
Setting [13] is: 3 mg/kg i.v. given 60 min after 1 mg/kg.

Where only a bound is given, the exact number is not on record here.

T3 sequence (P23977 whole entry): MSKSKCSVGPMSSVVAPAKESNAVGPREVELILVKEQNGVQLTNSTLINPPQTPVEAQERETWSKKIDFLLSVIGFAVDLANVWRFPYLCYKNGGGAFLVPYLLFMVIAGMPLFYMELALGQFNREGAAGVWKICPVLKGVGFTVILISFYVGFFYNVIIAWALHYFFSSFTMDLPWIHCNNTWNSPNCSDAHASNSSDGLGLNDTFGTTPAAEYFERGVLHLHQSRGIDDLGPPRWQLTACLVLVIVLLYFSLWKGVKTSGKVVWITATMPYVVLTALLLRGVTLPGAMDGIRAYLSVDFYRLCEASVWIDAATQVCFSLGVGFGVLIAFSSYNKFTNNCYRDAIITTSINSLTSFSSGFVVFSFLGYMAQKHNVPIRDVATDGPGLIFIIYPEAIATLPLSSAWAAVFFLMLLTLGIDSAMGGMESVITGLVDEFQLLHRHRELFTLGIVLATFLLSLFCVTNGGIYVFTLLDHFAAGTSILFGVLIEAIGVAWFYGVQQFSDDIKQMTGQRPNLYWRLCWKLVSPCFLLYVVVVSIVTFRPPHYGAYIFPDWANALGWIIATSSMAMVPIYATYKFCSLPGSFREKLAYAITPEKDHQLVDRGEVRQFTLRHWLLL
T1 sequence (P31645 whole entry, the tested form may be a part): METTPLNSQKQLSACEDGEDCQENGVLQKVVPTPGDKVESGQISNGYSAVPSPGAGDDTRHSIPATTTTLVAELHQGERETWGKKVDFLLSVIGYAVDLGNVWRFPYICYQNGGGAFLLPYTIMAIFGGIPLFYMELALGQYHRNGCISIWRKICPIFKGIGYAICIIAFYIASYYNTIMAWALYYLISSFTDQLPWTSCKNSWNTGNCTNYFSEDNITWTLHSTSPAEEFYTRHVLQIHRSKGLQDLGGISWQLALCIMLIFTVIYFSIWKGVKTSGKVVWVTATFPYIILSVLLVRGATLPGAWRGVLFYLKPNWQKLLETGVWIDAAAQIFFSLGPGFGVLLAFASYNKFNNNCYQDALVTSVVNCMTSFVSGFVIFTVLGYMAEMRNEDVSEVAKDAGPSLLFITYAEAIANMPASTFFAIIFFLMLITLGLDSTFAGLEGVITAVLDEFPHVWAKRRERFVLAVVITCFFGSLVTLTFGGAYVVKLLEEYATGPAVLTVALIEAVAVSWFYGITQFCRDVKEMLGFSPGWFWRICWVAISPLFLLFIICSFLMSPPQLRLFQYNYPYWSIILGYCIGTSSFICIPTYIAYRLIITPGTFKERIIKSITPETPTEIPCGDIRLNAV
T4 sequence (P31652 whole entry): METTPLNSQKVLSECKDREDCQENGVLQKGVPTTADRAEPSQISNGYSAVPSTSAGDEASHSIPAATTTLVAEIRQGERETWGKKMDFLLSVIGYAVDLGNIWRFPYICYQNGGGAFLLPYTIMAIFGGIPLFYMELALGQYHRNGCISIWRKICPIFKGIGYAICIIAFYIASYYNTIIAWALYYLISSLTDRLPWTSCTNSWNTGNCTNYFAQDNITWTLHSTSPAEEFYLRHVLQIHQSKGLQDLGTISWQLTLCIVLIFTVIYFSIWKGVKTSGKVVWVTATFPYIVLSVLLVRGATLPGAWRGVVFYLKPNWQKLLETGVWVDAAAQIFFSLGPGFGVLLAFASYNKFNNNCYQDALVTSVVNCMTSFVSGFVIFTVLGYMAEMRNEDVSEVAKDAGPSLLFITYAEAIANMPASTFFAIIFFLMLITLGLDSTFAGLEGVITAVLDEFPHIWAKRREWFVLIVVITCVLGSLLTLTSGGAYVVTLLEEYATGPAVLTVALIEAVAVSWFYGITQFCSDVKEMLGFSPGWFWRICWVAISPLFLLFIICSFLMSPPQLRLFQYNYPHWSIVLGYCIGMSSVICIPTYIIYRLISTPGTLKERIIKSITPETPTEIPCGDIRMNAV

The IC50 is the concentration that inhibits the measured activity by half. One may read the EC50 as the concentration needed to bring the measured effect to its halfway point. The compound `CCC(NC)C(=O)c1ccc2c(c1)OCO2` (stereo not shown) [butylone, 1-(1,3-Benzodioxol-5-yl)-2-(methylamino)butan-1-one] displayed a half-maximal inhibitory concentration (IC50) on human SERT [1] of 24.4 ± 2 µM. On human DAT [2], the “transporter-mediated currents at DAT” value is given as “no discernable currents”. In addition, the “[3H]MPP+ efflux at DAT” value at human DAT [3] was “neither butylone nor pentylone evoked [^3H]MPP^+ efflux at DAT”. In addition, the “release of [3H]MPP+ at DAT” value at DAT [4] was “failed to produce efficacious release”. The DAT/SERT ratio in the assay with DAT and SERT was 2.1. Further, on DAT [5], 0.4 ± 0.02 µM corresponded to half-maximal inhibition (IC50) and the “DAT/SERT ratio ([DAT IC50]^−1/[SERT IC50]^−1)” value is reported as 3.6. On SERT [6], this compound came in with an EC50 of 0.33 ± 0.04 µM. In addition, the “drug-induced current at DAT as fraction of current induced by dopamine” value in the assay on DAT [7] is given as under 20%. In assay [8] (1 mg/kg i.v.), the “extracellular 5-HT levels increase” value stood at 3 fold and the “extracellular dopamine levels above baseline” value is given as 2 fold. In assay [8] (setting [13]), the “extracellular 5-HT levels increase” value is recorded as about 7 fold and the “extracellular dopamine levels increase” value was “about 3.5 fold”. Also, on human DAT [9], the IC50 amounted to 1.44 ± 0.1 µM. In addition, on human SERT [10], the “[3H]5-HT efflux at SERT” value was “evoked [^3H]5-HT efflux at SERT” and the “effect of monensin on drug-evoked [3H]5-HT efflux at SERT” value is listed as “markedly enhanced”. For the same compound, the SERT-mediated inward currents result on human SERT [11] was “dose-related induction of SERT-mediated inward currents”. The “motor activity (forward locomotion)” value in the assay on motor activity is given as “increased motor activity”. On SERT [12], this compound came in with an IC50 of 1.43 ± 0.16 µM.
On human SERT [1], `CCCC(NC)C(=O)c1ccc2c(c1)OCO2` (stereo not shown) [pentylone, 1-(1,3-benzodioxol-5-yl)-2-(methylamino)pentan-1-one] gave an IC50 of 11.7 ± 0.5 µM. Besides, the “transporter-mediated currents at DAT” value at human DAT [2] is listed as “no discernable currents”. Moreover, at human DAT [3], the “[3H]MPP+ efflux at DAT” value was “neither butylone nor pentylone evoked [^3H]MPP^+ efflux at DAT”. Also, at DAT [4], the “release of [3H]MPP+ at DAT” value is reported as “failed to produce efficacious release”. Moreover, the DAT/SERT ratio with DAT and SERT was 6.2. At DAT [5], the IC50 stood at 0.12 ± 0.01 µM and the “DAT/SERT ratio ([DAT IC50]^−1/[SERT IC50]^−1)” value worked out at 11.4. The midpoint of the response at SERT [6], the EC50, lay at 1.03 ± 0.18 µM. The “efficacy of SERT-mediated release” value on SERT [6] (rat brain synaptosomes, [3H]5-HT release) is reported as 48 % of Emax. Also, the “drug-induced current at DAT as fraction of current induced by dopamine” value in the assay with DAT [7] is under 20%. Further, in [8] (1 mg/kg i.v.), the “extracellular 5-HT levels increase” value is on record as “no effect” and the “extracellular dopamine levels above baseline” value is 2 fold. In assay [8] (setting [13]), the “extracellular 5-HT levels increase” value came to 3 fold and the “extracellular dopamine levels increase” value is given as “about 3.5 fold”. For the same compound, at human DAT [9], the IC50 worked out at 0.31 ± 0.07 µM. In addition, on human SERT [10], the “[3H]5-HT efflux at SERT” value was “evoked [^3H]5-HT efflux at SERT” and the “effect of monensin on drug-evoked [3H]5-HT efflux at SERT” value was “markedly enhanced”. For the same compound, at human SERT [11], the SERT-mediated inward currents result is recorded as “dose-related induction of SERT-mediated inward currents”. The “motor activity (forward locomotion)” value in the assay on motor activity was “increased motor activity”. The “stereotypy (repetitive movements)” value in the assay on motor activity (post hoc tests vs saline) is “increased stereotypy”. The same compound registered an IC50 on SERT [12] of 1.36 ± 0.1 µM.

The values are drawn from paper PMC6476708 (Psychopharmacology, 2018).
